# Numbering of substitutions follows the chain as printed. Names may count otherwise. No end group written: not given here.
# T1: GRK2 (β2AR substrate) (Bos taurus, UniProt P21146)
# T1 sequence (P21146 1-689): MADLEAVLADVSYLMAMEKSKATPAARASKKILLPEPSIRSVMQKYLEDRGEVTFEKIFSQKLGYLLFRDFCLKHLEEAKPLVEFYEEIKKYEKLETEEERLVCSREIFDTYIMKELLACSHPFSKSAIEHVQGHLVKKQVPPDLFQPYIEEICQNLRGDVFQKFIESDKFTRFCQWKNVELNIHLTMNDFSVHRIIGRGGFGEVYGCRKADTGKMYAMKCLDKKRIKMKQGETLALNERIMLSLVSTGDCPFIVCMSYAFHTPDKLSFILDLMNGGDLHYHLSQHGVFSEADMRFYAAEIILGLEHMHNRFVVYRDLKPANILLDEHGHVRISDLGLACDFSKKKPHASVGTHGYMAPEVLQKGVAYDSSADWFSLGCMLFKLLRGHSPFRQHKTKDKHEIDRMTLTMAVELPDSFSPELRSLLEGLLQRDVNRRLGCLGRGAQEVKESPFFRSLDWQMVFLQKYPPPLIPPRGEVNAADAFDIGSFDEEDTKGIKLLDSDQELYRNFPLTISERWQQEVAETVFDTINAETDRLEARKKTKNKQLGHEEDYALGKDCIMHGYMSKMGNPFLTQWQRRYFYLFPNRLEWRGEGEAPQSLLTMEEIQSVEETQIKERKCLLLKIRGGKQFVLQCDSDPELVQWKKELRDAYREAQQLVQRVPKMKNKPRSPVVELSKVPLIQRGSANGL
# T2: GRK2 (rhodopsin substrate) (Bos taurus, UniProt P21146)
# T2 sequence (P21146 1-689): T1 sequence (P21146 1-689)
# B1: V477D: mutation in the AGC kinase C-tail of GRK2, literature (protein, UniProt P25098 1-689, looked up, variant V477D)
# Beta-adrenergic receptor …: MADLEAVLADVSYLMAMEKSKATPAARASKKILLPEPSIRSVMQKYLEDRGEVTFEKIFSQKLGYLLFRDFCLNHLEEARPLVEFYEEIKKYEKLETEEERVARSREIFDSYIMKELLACSHPFSKSATEHVQGHLGKKQVPPDLFQPYIEEICQNLRGDVFQKFIESDKFTRFCQWKNVELNIHLTMNDFSVHRIIGRGGFGEVYGCRKADTGKMYAMKCLDKKRIKMKQGETLALNERIMLSLVSTGDCPFIVCMSYAFHTPDKLSFILDLMNGGDLHYHLSQHGVFSEADMRFYAAEIILGLEHMHNRFVVYRDLKPANILLDEHGHVRISDLGLACDFSKKKPHASVGTHGYMAPEVLQKGVAYDSSADWFSLGCMLFKLLRGHSPFRQHKTKDKHEIDRMTLTMAVELPDSFSPELRSLLEGLLQRDVNRRLGCLGRGAQEVKESPFFRSLDWQMVFLQKYPPPLIPPRGEDNAADAFDIGSFDEEDTKGIKLLDSDQELYRNFPLTISERWQQEVAETVFDTINAETDRLEARKKAKNKQLGHEEDYALGKDCIMHGYMSKMGNPFLTQWQRRYFYLFPNRLEWRGEGEAPQSLLTMEEIQSVEETQIKERKCLLLKIRGGKQFILQCDSDPELVQWKKELRDAYREAQQLVQRVPKMKNKPRSPVVELSKVPLVQRGSANGL
# B2: D3K: GRK2 amino terminal point mutant, Asp-3 to lysine (protein)
# chain: T1 sequence (P21146 1-689) with D3K
# B3: L4A: GRK2 amino terminal point mutant, Leu-4 to alanine (protein)
# chain: T1 sequence (P21146 1-689) with L4A
# B4: D10A: GRK2 amino terminal point mutant (protein)
# chain: T1 sequence (P21146 1-689) with D10A
# Key:
# [1] = Circular dichroism of GRK2 peptides; assay type: physicochemical; conditions: 16 µM peptide in PBS pH 7.0, 4°C
# How it was run: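 Far-UV CD spectra recorded at 4°C over 200–280 nm in a 1.0 cm pathlength cuvette (1 nm/min, 4 s response, 1 nm bandwidth). Test peptide was diluted to 16 µM in PBS pH 7.0 with varying trifluoroethanol. Observed ellipticity was converted to molar ellipticity using mean residue weight, path length and concentration. Relative helix content was deduced from these spectra.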
# GRK2 (β2AR substrate) = target: T1, GRK2 (β2AR substrate); experiment: Inhibition of GRK2 phosphorylation of β2AR by GRK peptides; assay type: biochemical
# [2] = target: T2, GRK2 (rhodopsin substrate); experiment: Inhibition of GRK2 phosphorylation of Rho* by GRK peptides; assay type: biochemical; conditions: 1-15 µM rhodopsin, 60 µM peptide; 3 independent experiments
# How it was run: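 Sf9-expressed, purified GRK2 (20 nM) phosphorylated 1–15 µM light-activated rhodopsin with or without 60 µM test peptide. Products were resolved by SDS-PAGE and autoradiographed, then bands were excised and scintillation-counted. Values are mean ± SD from three experiments.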
# [3] = target: T2, GRK2 (rhodopsin substrate); conditions: cited from earlier work
# GPCR = conditions: cited from earlier work
# rhodopsin (Rho*) = experiment: Phosphorylation of light-activated rhodopsin; assay type: biochemical; conditions: COS-1 lysates, 2-20 min, 30°C; autoradiography (Fig. 1B)
# [4] = system: β2-adrenergic receptor (β2AR); experiment: Phosphorylation of purified β2AR by purified GRK2 mutants; assay type: biochemical, human; conditions: 50 nM β2AR in mixed micelles, 20 nM GRK2, 10 µM isoproterenol, 0.2 mM ATP, 30°C; 3 experiments
molecule,measurement,setting,value
MADLEAPLADVYSL [Pro peptide],helix formation,[1]; in solution without TFE (0% TFE),minimal helical formation in solution
same,helix formation,[1]; in the presence of TFE (25-50%),no helix formation was observed
MADLEAVLADVYSL [GRK2 peptide],IC50,GRK2 (β2AR substrate),~50 µM
same,Km change,[2],no change in the Km
"MELENIVANTLLK [GRK5 peptide, reference compound]",effect on GRK2-mediated β2AR phosphorylation,"GRK2 (β2AR substrate); 200 µM peptide, 3 experiments (Fig. 4E)",no significant effect
same,effect on GRK2-mediated phosphorylation of rhodopsin,[3],no effect
B1,receptor phosphorylation and receptor-mediated activation,GPCR; GRK2 AGC kinase C-tail mutation,defective in receptor phosphorylation and receptor-mediated activation
same,activity against non-receptor substrates,GPCR,reduced activity against non-receptor substrates
B2,ability to phosphorylate Rho*,rhodopsin (Rho*),completely defective in their ability to phosphorylate Rho*
same,decrease in β2AR phosphorylation activity vs wild-type GRK2,[4],~ 60%
B3,decrease in β2AR phosphorylation activity vs wild-type GRK2,[4],90–95%
B4,ability to phosphorylate Rho*,rhodopsin (Rho*),completely defective in their ability to phosphorylate Rho*
same,decrease in β2AR phosphorylation activity vs wild-type GRK2,[4],90–95%

# Reference: paper PMC2736393 (Biochemistry, 2009)
